# Bioassay records as filed in PubChem.
# INS-1E rescue: protection of INS-1E cells from cytokine death, primary screen, ATP luminescence, single point. protection from cytokine-induced ATP loss, % at 10 µM. INS-1E cytokine-induced death, 48 h; normalised: neutral wells 0, positive control 100. 0.1% of 20,000 active;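 active = mean replicate protection from cytokine-induced ATP loss at least 50% and at least 75% of replicates each reaching 50%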
#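 assay system = INS-1E rat insulinoma cells | amount = 8000 cells per well | medium = phenol-red-free RPMI with 5% fetal bovine serum | doses = one compound concentration, pin transfer | timing = 48 h cytokine plus compound treatment, 10 min reagent incubation | also added = IL-1β, TNF-α and IFN-γ cytokine mix | signal = CellTiter-Glo luminescence measuring cellular ATP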
# T cruzi HTS: inhibitors of intracellular Trypanosoma cruzi, primary screen, cell-based, plate reader, single point, set 2; intracellular Trypanosoma cruzi in host cells; activity score (inhibition), % at 5.01 µM; 4.9% of 22,000 active; AID 651903, 2012; in the data active = activity score above about 55%;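 also: parasites and compound incubated about four days before reading; 0% = median of neutral control wells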
# A1 apoptosis 2: A1 inhibitors via caspase activation, primary screen, cell-based, luminescence, HTS, two replicates; MEF A1-2A-BIM cells, caspase-Glo luminescence, 3 h; percent of clofoctol response, DMSO zero; caspase activation, % (test concentration not listed); 24,000 tested, under 10 active; AID 2465, 2010; in the data active = caspase activation above about 5.9%
#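 Evaluation: Caspase-3/7 activity from luminescence increase | Assay system: A1-2A-BIM mouse embryonic fibroblasts | Quantity: 2500 MEF cells/well | Medium: RPMI-1640 plus 10% FBS | Detection: Caspase-Glo 3/7 luminescence, 1 h at room temperature | Dosing: 50 nL compound per well, pinned | Timing: Cells settled overnight, compound exposure 3 h at 37 °C, 5% CO2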
# * = called active by the depositor; u = inconclusive; x = no result shown. Shown is part of a subset that was picked to be rich in hits.
SMILES,INS-1E rescue,T cruzi HTS,A1 apoptosis 2
C[C@H]1CCCCO[C@@H](CN(C)Cc2ccncc2)[C@@H](C)CN([C@@H](C)CO)C(=O)c2cc(NC(=O)Nc3cccc4ccccc34)ccc2O1,x,x,-1
C[C@@H]1CN([C@H](C)CO)C(=O)c2cccc(NC(=O)Nc3ccc4c(c3)OCO4)c2O[C@@H]1CN(C)Cc1ccc(C(=O)Nc2ccccc2N)cc1,11,68*,x
C[C@H](CO)N1C[C@H](C)[C@@H](CN(C)Cc2ccc(Oc3ccccc3)cc2)Oc2c(NC(=O)C3CC3)cccc2C1=O,-25,48,-1
C[C@H](CO)N1C[C@H](C)[C@H](CN(C)Cc2ccccc2)Oc2c(NC(=O)c3ccc(-c4nccs4)cc3)cccc2C1=O,-3,-24,x
COc1ccc(S(=O)(=O)Nc2ccc3c(c2)CC(=O)N([C@H](C)CO)C[C@H](C)[C@H](CN(C)Cc2ccc(-c4ccccc4)cc2)O3)cc1,-28,25,-1
COc1ccc(CN(C)C[C@H]2Oc3ccc(NC(=O)Nc4ccc(F)cc4)cc3CC(=O)N([C@@H](C)CO)C[C@@H]2C)cc1,6,24,x
C[C@@H]1CN([C@H](C)CO)C(=O)Cc2cc(NC(=O)Cn3cnnn3)ccc2O[C@@H]1CN(C)Cc1ccc(C(F)(F)F)cc1,-5,1,x
C[C@@H]1CN([C@@H](C)CO)C(=O)c2cc(NS(=O)(=O)c3ccc(F)cc3)ccc2O[C@@H]1CN(C)Cc1ccc(Oc2ccccc2)cc1,-33,3,x
C[C@H](CO)N1C[C@H](C)[C@H](CN(C)Cc2ccc(-c3ccccc3)cc2)Oc2c(NC(=O)C3CC3)cccc2C1=O,-25,-13,2
COc1ccc(NC(=O)Nc2ccc3c(c2)C(=O)N([C@@H](C)CO)C[C@@H](C)[C@H](CN(C)S(C)(=O)=O)O3)cc1,-2,-18,1
C[C@@H]1CN([C@H](C)CO)C(=O)Cc2cc(NC(=O)Nc3ccc(F)cc3)ccc2O[C@H]1CN(C)Cc1ccc(Oc2ccccc2)cc1,-68,u,x
C[C@H]1CN([C@@H](C)CO)C(=O)c2cc(NS(C)(=O)=O)ccc2O[C@@H]1CN(C)Cc1ccc(Cl)c(Cl)c1,x,9,x
C[C@@H]1CN([C@H](C)CO)C(=O)Cc2cc(NC(=O)Cc3cn(C)c4ccccc34)ccc2O[C@@H]1CN(C)Cc1ccc(C(=O)Nc2ccccc2N)cc1,-8,72*,1
Cc1ccc(S(=O)(=O)Nc2ccc3c(c2)C(=O)N([C@H](C)CO)C[C@@H](C)[C@@H](CN(C)C(=O)c2ccccc2)OCCCC[C@H](C)O3)cc1,x,x,-2
C[C@H]1CN([C@@H](C)CO)C(=O)c2cccc(NS(=O)(=O)c3ccc(Cl)cc3)c2O[C@H]1CN(C)Cc1ccc(-c2ccccc2)cc1,-37,59*,x
COc1ccc(NC(=O)Nc2ccc3c(c2)CC(=O)N([C@H](C)CO)C[C@@H](C)[C@@H](CN(C)Cc2ccc(C(=O)Nc4ccccc4N)cc2)O3)cc1,-8,66*,1
C[C@@H]1CN([C@H](C)CO)C(=O)c2cccc(NC(=O)c3ccc(-c4nccs4)cc3)c2O[C@@H]1CN(C)Cc1ccc(-c2ccccc2)cc1,-43,42,-2
C[C@@H]1CCCCO[C@@H](CN(C)C(=O)Nc2ccc(C(F)(F)F)cc2)[C@@H](C)CN([C@H](C)CO)C(=O)c2cc(NS(=O)(=O)c3ccc(F)cc3)ccc2O1,-13,71*,0
O=C(N/N=C/c1cc(Br)cc(Br)c1O)c1ccccc1O,-125,83*,-7
C[C@H](CO)N1C[C@H](C)[C@H](CN(C)Cc2ccc(Oc3ccccc3)cc2)Oc2ccc(NC(=O)CCC(F)(F)F)cc2CC1=O,-16,22,x
C[C@H](CO)N1C[C@H](C)[C@H](CN(C)Cc2ccc(Cl)c(Cl)c2)Oc2c(NS(=O)(=O)c3cccs3)cccc2C1=O,-5,-44,0
Cc1ccc(S(=O)(=O)Nc2cccc3c2O[C@H](CN(C)Cc2ccc(C(F)(F)F)cc2)[C@@H](C)CN([C@@H](C)CO)C3=O)cc1,-7,33,0
C[C@@H]1CN([C@@H](C)CO)C(=O)c2cccc(NC(=O)CCCCCC(=O)Nc3ccccc3N)c2O[C@@H]1CN(C)Cc1ccc(Cl)c(Cl)c1,19,52,x
COc1ccc([Si](C)(C)[C@@H]2[C@@H](CCO)O[C@]3(C(=O)N(C)c4c(Br)cc(C)cc43)[C@H]2C)cc1,x,x,44*
C[C@@H]1CN([C@H](C)CO)C(=O)Cc2cc(NC(=O)CCN3CCOCC3)ccc2O[C@@H]1CN(C)Cc1ccccc1,2,-19,0
SMILES,INS-1E rescue,T cruzi HTS,A1 apoptosis 2
O=C(N/N=C/c1cc(O)ccc1O)c1ccccc1O,-126,18,x
COc1ccc(CN(C)C[C@@H]2Oc3ccc(NS(=O)(=O)c4ccc(Cl)cc4)cc3CC(=O)N([C@H](C)CO)C[C@@H]2C)cc1,-1,27,0
C[C@@H]1CCCCO[C@H](CN(C)C(=O)CCC(F)(F)F)[C@@H](C)CN([C@@H](C)CO)C(=O)c2cc(NC(=O)CCCN(C)C)ccc2O1,x,x,0
C[C@@H]1CN([C@H](C)CO)C(=O)Cc2cc(NC(=O)Nc3cccc4ccccc34)ccc2O[C@@H]1CN(C)Cc1ccc(Oc2ccccc2)cc1,-16,69*,1
Cc1cccc(CN(C)C[C@@H]2Oc3ncc(C#Cc4ccccc4)cc3C(=O)N([C@H](C)CO)C[C@@H]2C)c1,x,74*,0
C[C@@H]1CN([C@@H](C)CO)C(=O)c2cc(NC(=O)Cc3ccccc3)ccc2O[C@@H]1CN(C)Cc1ccc(C(F)(F)F)cc1,x,0,0
COc1ccc(NC(=O)Nc2cccc3c2O[C@H](CN(C)C(=O)Nc2ccc(C(F)(F)F)cc2)[C@H](C)CN([C@H](C)CO)C3=O)cc1,3,1,-1
C[C@H]1CN([C@@H](C)CO)C(=O)Cc2cc(NS(C)(=O)=O)ccc2O[C@@H]1CN(C)Cc1ccc(Cl)c(Cl)c1,3,64*,1
CC(C)NC(=O)Nc1cccc2c1O[C@@H](CN(C)Cc1ccc(C(=O)Nc3ccccc3N)cc1)[C@@H](C)CN([C@@H](C)CO)C2=O,-15,27,1
C[C@H](CO)N1C[C@H](C)[C@H](CN(C)C(=O)Nc2ccc(F)cc2)Oc2ncc(C#Cc3ccc(C(F)(F)F)cc3)cc2C1=O,x,88*,x
C[C@@H]1CCCCO[C@@H](CN(C)Cc2ccccc2)[C@H](C)CN([C@@H](C)CO)C(=O)c2cc(NS(=O)(=O)c3cccs3)ccc2O1,x,x,1
Cc1noc(C)c1S(=O)(=O)N(C)C[C@H]1Oc2ccc(NC(=O)Nc3ccc(C(F)(F)F)cc3)cc2CC(=O)N([C@H](C)CO)C[C@H]1C,1,2,0
COc1ccc(CN(C)C[C@@H]2Oc3ccc(NS(=O)(=O)c4ccc(C)cc4)cc3CC(=O)N([C@@H](C)CO)C[C@H]2C)cc1,x,x,-1
C[C@@H]1CN([C@H](C)CO)C(=O)c2cccc(NC(=O)CCCCCC(=O)Nc3ccccc3N)c2O[C@@H]1CN(C)Cc1ccc(Cl)c(Cl)c1,3,61*,x
